Vif imaging: HIV Vif inhibition | inhibition, % at 7.49 µM | actives 0.35% (n = 340,000) | HEK293T cells, Vif self-association by quenched fluorescence, imaging, 24 h; in the data active = inhibition above about 50%, passing the limit was not always enough; inconclusive = no clear call, values can overlap the other calls; inactive = below about 31%
MITF act: MITF TRPM1 promoter activation in melanoma cells; SK-MEL-5 TRPM1-promoter luciferase, 24 h; % of positive control, neutral wells = 0; activation, % at 12.5 µM; actives 0.75% (n = 300,000); AID 588334;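 active = mean activation of at least 80% with every replicate also reaching 80%; inconclusive = mean reaches 80% but some replicate falls short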;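 note: 0% = neutral control wells and 100% = parthenolide positive control wells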
Wnt bcat act: activators of Wnt/beta-catenin signaling | activation, % at 9.35 µM | actives 1.2% (n = 300,000) | AID 743398 | Wnt/beta-catenin reporter cell assay, activator, plate reader; in the data active = activation above about 30%, passing the limit was not always enough; inconclusive = no clear call, values can overlap the other calls;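 note: 0% = neutral control wells and 100% = positive control wells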
XiGFP reactiv: activators of X-chromosome reactivation in mouse fibroblasts; XiGFP mouse fibroblasts, % GFP-positive cells imaging, 3 d; cells co-treated with 5-aza-dC sensitizer; scaled so ellipticine positive control = 100%; actives 0.055% (n = 360,000); activation, % at 7.58 µM;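 active = mean normalized replicate activation at least 10% and every replicate at or above 10%; inconclusive = only one of the two criteria met; inactive = mean below 10% and not all replicates reach 10%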;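 note: 0% = median of on-plate neutral control wells and 100% = ellipticine 6 µM median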
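Schedule: 3 d treatment, 15 min room-temperature fixation; system: 68-5-11 XiGFP fibroblast line; buffer or medium: DMEM plus 5-aza-dC sensitizer; control set: ellipticine 6 µM positive control; compound: one concentration, pinned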
esBAF inh: blocks esBAF chromatin remodeling in mouse ES cells; Bmi1-luciferase knock-in reporter, 24 h; 100% = twice the neutral-well signal; reporter increase, % at 12.5 µM; actives 2% (n = 350,000); AID 602393; in the data active = activation above about 40%; inconclusive = no clear call, values can overlap the other calls;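 note: 0% = median of the plate's neutral control wells and 100% = double that signal; a rise in the Bmi1 reporter signal indicates esBAF inhibition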
An asterisk follows results filed as active; i = inactive; u = inconclusive; x = no result given. A selection: hits, their analogues and other compounds. The true share with any hit is near 2.6%.

SMILES	Vif imaging	MITF act	Wnt bcat act	XiGFP reactiv	esBAF inh
Fc1ccc(NCc2n[nH]c(=S)n2Cc2ccccc2)cc1	62.3*	6.6	-2.0	0.0	6.2
COC(=O)c1c(-c2ccc(OC)cc2)sc2cc(OC)c(OC)cc12	9.0	13.5	1.9	0.0	1.5
O=C(C[C@H]1C[C@H]2c3cc(NC(=O)c4cccnc4)ccc3O[C@H]2[C@@H](CO)O1)NCC1CC1	x	x	x	0.0	-7.5
Clc1ccccc1NN=Cc1ccccn1	-2.8	x	59.8*	0.0	x
Cc1cccc(NC(=O)/C(C#N)=C/c2ccc[nH]2)c1C	5.3	12.7	6.8	0.4	48.8*
Cc1cccc(C)c1NC(=S)N(Cc1cccs1)C1CCCC1	-1.4	4.0	-0.5	0.0	x
COc1ccc(CN2C(=O)c3ccccc3C2=O)cc1	62.2*	x	5.8	0.2	0.2
O=C(COc1ccc(Br)cc1Cl)c1ccc[nH]1	-11.5	101.9*	18.6	0.0	74.2*
O=C(c1ccccc1)c1cc(F)c(N2CCOCC2)cc1Cl	4.7	7.7	x	x	19.8
Cc1cc(C(=O)CSc2nc3ccccc3o2)c(C)n1C1CC1	23.7	x	x	x	36.4
CC(=O)Nc1ccc(N=Nc2c(C)[nH]n(C(N)=S)c2=O)cc1	12.1	5.7	12.7	0.2	49.2*
COc1ccc(NC(=O)/C(=C/c2ccc(OC(C)=O)c(OC)c2)NC(C)=O)cc1	18.1	6.7	-0.2	0.1	x
COC(=O)CC/C(O)=C1\C(=O)CC(C)(C)CC1=NCc1nc2ccccc2[nH]1	77.2*	-3.2	-1.8	0.1	6.2
O=C(NCCc1ccccc1)c1nccc2ccccc12	-5.0	80.7*	28.9	-0.7	80.2*
COC(=O)c1sc(NC(=O)c2ccco2)nc1C	-8.3	23.9	x	x	32.9
Cc1ccccc1C(=O)Oc1ccc(Sc2ccc(O)cc2)cc1	1.2	x	5.8	x	11.4
CC1Cc2ccccc2N1C(=O)COC(=O)/C=C/c1ccc(F)cc1 (centres undefined)	15.7	-6.5	-1.4	-1.0	-7.1
COc1cc2c(cc1OC)CN(c1ncccc1[N+](=O)[O-])CC2	-15.1	92.8*	22.0	0.1	u
CC(C)(C)[S@@](=O)N1Cc2cc(C(=O)N3CCCCC3)nc(-c3cccc(-c4ccc(F)cc4)c3)c2[C@H]1CCO	x	x	x	0.0	-2.0
Oc1ccc2ccccc2c1/C=N/Nc1nnc(-c2ncc[nH]2)c2ccccc12	87.0*	x	x	x	-56.7
C#CCn1c(=NC(=O)c2cccs2)sc2cccc(OC)c21	-5.6	2.0	12.7	-0.1	54.0*
Cc1csc(NC(=O)c2ccc(OCC3CCCO3)cc2)n1 (centres undefined)	-5.7	16.6	6.1	0.3	-21.7
COc1ccc(-c2cnc3c(c2)C(=O)N([C@H](C)CO)C[C@H](C)[C@H](CN(C)S(=O)(=O)c2cn(C)cn2)O3)cc1	x	x	x	-0.8	3.2
COc1ccc(N2CSC3=C(C#N)C(c4cc(OC)c(OC)cc4OC)CC(=O)N3C2)c(OC)c1 (centres undefined)	x	x	-2.3	0.0	9.7
Cc1ccc(NC(=O)c2cccc(OC(F)F)c2)c(OC(F)F)c1	0.0	0.5	0.9	0.0	3.6
SMILES	Vif imaging	MITF act	Wnt bcat act	XiGFP reactiv	esBAF inh
O=C(NCCc1ccccc1)c1c[nH]c2c(F)cccc2c1=O	-5.2	x	4.3	0.2	38.1
C[C@@H]1CN([C@@H](C)CO)C(=O)c2cc(-c3cncnc3)cnc2O[C@@H]1CN(C)C(=O)Cc1ccccn1	x	x	x	0.7	-3.4
Oc1cccc2ccc(/C=C/c3ccccc3Cl)nc12	-3.6	4.0	20.8	1.4	17.9
COc1ccc(C[C@@H]2OC3(C=CC(=O)C=C3)O[C@H]2Cc2ccc(OC)cc2)cc1	69.3*	-99.7	x	x	-86.3
CSc1ncc(C(=O)Nc2ccc(C(C)=O)cc2)c(C)n1	-9.0	56.9	6.9	-0.1	52.1*
CCOc1cccc(/C=C/c2ccc3cccc(O)c3n2)c1O	0.4	20.5	47.9*	0.5	86.8*
COc1ccc(NC(=O)c2cccc(OC(F)F)c2)cc1Cl	-1.6	51.8	x	x	57.3*
CN(C)C(=O)C[C@H]1CC[C@H]2[C@@H](COC[C@H](O)CN2S(=O)(=O)c2ccccc2)O1	x	x	x	0.4	-1.6
COc1ccc(NC(=O)c2cccc(F)c2)cc1Cl	5.8	59.2	x	x	77.2*
COc1ccc(S(=O)(=O)N(C)C[C@@H]2Oc3ccc(NC(=O)Nc4ccc5c(c4)OCO5)cc3C(=O)N([C@H](C)CO)C[C@H]2C)cc1	x	x	x	-1.4	-1.9
Cc1cccc(-n2ncc3c(Nc4ccc(F)cc4)ncnc32)c1	-12.0	70.5	10.5	0.2	71.1*

Screens from PubChem.
